Experimental data taken from ChEMBL document CHEMBL2384986, “Re-evolution of the 2-phenylquinolines: ligand-based design, synthesis, and biological evaluation of a potent new class of Staphylococcus aureus NorA efflux pump inhibitors to combat antimicrobial resistance” (J Med Chem, 2013).
Active and inactive are the calls of the source. The rule behind the calls is not given here.

Tests used:
Staphylococcus aureus [1] = assay: Antibacterial activity against Staphylococcus aureus 1199B overexpressing NorA and grlA A116E mutant assessed as growth inhibition by microdilution method; type: functional
Summary of the method: (§1)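 Broth microdilution MIC per CLSI guidelines for intrinsic antistaphylococcal activity; highest concentration tested 100 μg/mL. SA-1199 is the norA wild-type parent, SA-1199B overexpresses norA and carries GrlA A116E, and SA-K2378 overexpresses norA from multicopy plasmid pCU1 in the norA-deleted SA-K1902 background.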

[2] = target: T1, Quinolone resistance protein NorA (Staphylococcus aureus) (UniProt P0A0J7); assay: Inhibition of NorA in Staphylococcus aureus 1199B harboring grlA A116E mutant assessed as inhibition of ethidium bromide efflux at 50 uM measured for 5 mins by fluorometric analysis relative to control
T1 sequence (whole entry): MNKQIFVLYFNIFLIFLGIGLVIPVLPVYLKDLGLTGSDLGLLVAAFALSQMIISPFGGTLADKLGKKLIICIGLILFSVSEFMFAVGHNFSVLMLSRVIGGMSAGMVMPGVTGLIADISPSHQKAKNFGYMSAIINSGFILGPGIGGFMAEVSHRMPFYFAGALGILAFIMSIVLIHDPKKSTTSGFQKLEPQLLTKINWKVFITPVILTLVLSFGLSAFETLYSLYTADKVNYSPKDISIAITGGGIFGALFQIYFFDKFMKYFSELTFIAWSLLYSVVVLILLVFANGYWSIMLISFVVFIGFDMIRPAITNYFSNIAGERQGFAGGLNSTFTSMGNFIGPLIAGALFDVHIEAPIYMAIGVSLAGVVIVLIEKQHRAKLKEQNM
Summary of the method: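 EtBr loss from SA-1199B (norA overexpressing, GrlA A116E) measured fluorometrically with inhibitor at 50 μM, compared with no-inhibitor control. Read-out is mean total efflux over a 5 min time course, expressed as percent reduction in efflux. Usually run in duplicate.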

[3] = target: Quinolone resistance protein NorA (Staphylococcus aureus, UniProt P0A0J7); assay: Inhibition of NorA in Staphylococcus aureus 1199B harboring grlA A116E mutant assessed as inhibition of ethidium bromide efflux measured for 5 mins by fluorometric analysis
Summary of the method: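 Fluorometric EtBr efflux assay in SA-1199B (norA overexpressing, GrlA A116E) over a 5 min time course, compared with no-inhibitor control. Increasing inhibitor concentrations were tested, and IC50 was read by inspection of the dose-response plots. Usually run in duplicate.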

[4] = target: T1, Quinolone resistance protein NorA (Staphylococcus aureus); assay: Inhibition of wild type NorA in Staphylococcus aureus 1199 assessed as reduction of ciprofloxacin MIC at 0.78 to 100 ug/mL
Summary of the method: (§2)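 Ciprofloxacin MIC determined by CLSI broth microdilution, alone and combined with scalar dilutions of freshly prepared test compound; checkerboard combination format. Strains: ATCC 25923 (wild type), SA-1199 (norA wt), SA-1199B (norA overexpressing, GrlA A116E), SA-K2378 (norA on multicopy pCU1) and SA-K1902 (norA-deleted).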

Staphylococcus aureus [5] = assay: Reduction of ethidium bromide MIC in mepA-deficient Staphylococcus aureus K2885 at 0.78 to 100 ug/mL; type: functional, organism-based
Summary of the method: (§3)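 The strains are norA-deleted S. aureus carrying pALC2073-mepA (K2886) or the empty pALC2073 vector (K2885). Cloned genes are under a xyl/tetO promoter, induced by 0.05 μg/mL tetracycline, which was present in all experiments with these strains. EtBr MICs were determined by CLSI microdilution, with and without test compound.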

[6] = target: T1, Quinolone resistance protein NorA (Staphylococcus aureus); assay: Inhibition of NorA in Staphylococcus aureus K2378 assessed as reduction of ciprofloxacin MIC at 0.78 to 100 ug/mL relative to control; summary of the method: as §2
Staphylococcus aureus [7] = assay: Reduction of ciprofloxacin MIC in norA-deficient Staphylococcus aureus K1902 at 0.78 to 100 ug/mL; type: functional, organism-based; summary of the method: as §2
Staphylococcus aureus [8] = assay: Antibacterial activity against wild type Staphylococcus aureus ATCC 25923 assessed as growth inhibition by microdilution method; type: functional
Summary of the method: (§4)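 Broth microdilution MIC determination following CLSI guidelines. Strains: wild-type ATCC 25923 and SA-K1902 (norA−). Intrinsic activity was tested up to a top concentration of 100 μg/mL.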

Staphylococcus aureus [9] = assay: Antibacterial activity against Staphylococcus aureus 1199 harboring wild type norA assessed as growth inhibition by microdilution method
[10] = target: T1, Quinolone resistance protein NorA (Staphylococcus aureus); assay: Inhibition of NorA in Staphylococcus aureus ATCC 25923 assessed as reduction of ciprofloxacin MIC at 0.78 to 100 ug/mL; summary of the method: as §2
Staphylococcus aureus [11] = assay: Antibacterial activity against norA-deficient Staphylococcus aureus K1902 assessed as growth inhibition by microdilution method; type: functional; summary of the method: as §4
Staphylococcus aureus [12] = assay: Antibacterial activity against Staphylococcus aureus K2378 overexpressing norA assessed as growth inhibition by microdilution method; type: functional; summary of the method: as §1
Staphylococcus aureus [13] = assay: Inhibition of MepA in Staphylococcus aureus K2886 assessed as reduction of ethidium bromide MIC at 0.78 to 100 ug/mL; summary of the method: as §3

SMILES | MIC (Staphylococcus aureus [1]) [µM] | inhibition [2] [%] | IC50 [3] [µM] | also measured
CCCOc1ccc(-c2cc(OCCN(CC)Cc3ccccc3)c3ccccc3n2)cc1 | > 200 | 72.5 |  | 
CCCOc1ccc(-c2cc(OCCN3CCN(Cc4ccccc4)CC3)c3ccccc3n2)cc1 | > 200 | 81.2 | 3.8 | inhibition [4]: inactive; Activity (Staphylococcus aureus [5]): inactive; fold change (FC) [6]: 4; Activity (Staphylococcus aureus [7]): inactive; MIC (Staphylococcus aureus [8]): > 100 µg/mL; MIC (Staphylococcus aureus [9]): > 100 µg/mL; inhibition [10]: inactive; MIC (Staphylococcus aureus [11]): > 100 µg/mL; MIC (Staphylococcus aureus [12]): > 100 µg/mL; inhibition (Staphylococcus aureus [13]): Active
Fc1ccc([C@H]2CCNC[C@@H]2COc2ccc3c(c2)OCO3)cc1 |  | 85 |  | 
CCCOc1ccc(-c2cc(OCc3ccccn3)c3ccccc3n2)cc1 |  | 19.6 |  | 
CCCOc1ccc(-c2cc(OCCN3CCC4(CC3)OCCO4)c3ccccc3n2)cc1 | > 200 | 80.4 | 8.5 | inhibition [4]: inactive; fold change (FC) [6]: 4; Activity (Staphylococcus aureus [7]): inactive; MIC (Staphylococcus aureus [9]): > 100 µg/mL; inhibition [10]: inactive
CCCOc1ccc(-c2cc(OCCN3CCc4cc(OC)c(OC)cc4C3)c3ccccc3n2)cc1 |  | 79.6 |  | 
CCCOc1ccc(-c2cc(OCCN3CCN(C)CC3)c3ccccc3n2)cc1 | > 200 | 91 | 9.7 | 
CCCOc1ccc(-c2cc(OCCN(C)C)c3ccccc3n2)cc1 | > 249 | 92 | 9.9 | 
CCCOc1ccc(-c2cc(OCCN3CCOCC3)c3ccccc3n2)cc1 | > 200 | 86.9 | 10.7 | 
CCCOc1ccc(-c2cc(OCCN3CCC(=O)CC3)c3ccccc3n2)cc1 | > 200 | 71.7 |  | 
CCCOc1ccc(-c2cc(OC(C)CN(C)C)c3ccccc3n2)cc1 (racemic) | > 200 | 86.2 | 13.3 | 
CCCOc1ccc(-c2cc(OCCN(C(C)C)C(C)C)c3ccccc3n2)cc1 | > 200 | 88.2 | 8.3 | inhibition [4]: inactive; Activity (Staphylococcus aureus [5]): inactive; fold change (FC) [6]: 4; Activity (Staphylococcus aureus [7]): inactive; MIC (Staphylococcus aureus [8]): > 100 µg/mL; MIC (Staphylococcus aureus [9]): > 100 µg/mL; inhibition [10]: inactive; MIC (Staphylococcus aureus [11]): 100 µg/mL; MIC (Staphylococcus aureus [12]): > 100 µg/mL; inhibition (Staphylococcus aureus [13]): Active
CCCOc1ccc(-c2cc(OCCC(C)C)c3ccccc3n2)cc1 |  | 33.2 |  | 
CCCOc1ccc(-c2cc(OCCN)c3ccccc3n2)cc1 | > 310 | 96.1 | 9.3 | 
COC(=O)[C@H]1[C@H]2C[C@@H]3c4[nH]c5cc(OC)ccc5c4CCN3C[C@H]2C[C@@H](OC(=O)c2cc(OC)c(OC)c(OC)c2)[C@@H]1OC [RESERPINE] | > 150 |  | 9.2 | inhibition [4]: inactive; fold change (FC) [6]: 4; Activity (Staphylococcus aureus [7]): inactive; MIC (Staphylococcus aureus [8]): > 100 µg/mL; MIC (Staphylococcus aureus [9]): > 100 µg/mL; inhibition [10]: inactive; MIC (Staphylococcus aureus [11]): > 100 µg/mL; MIC (Staphylococcus aureus [12]): > 100 µg/mL
